The text below walks through data of ChEMBL document CHEMBL1127659, “In vitro and in vivo activities of reduced-size antagonists of luteinizing hormone-releasing hormone” (J Med Chem, 1994).

The species named for the assay is Rattus norvegicus. Briefly: In vitro antagonistic potency against release of luteinizing hormone (LH) from cultured rat pituitary cells. The format is functional. The following applies: Pituitary gland cell, read-out: pA2 (converted). Summed up: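 Cultured rat pituitary cells, agonist-stimulated LH release. pA2 is the negative log of the antagonist concentration that makes a 2-fold higher agonist concentration necessary to release LH. Compounds tested as TFA salts.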

`CCNC(=O)[C@@H]1CCCN1C(=O)[C@H](CCCN=C(N)N)NC(=O)[C@H](CC(C)C)NC(=O)[C@@H](Cc1c[nH]c2ccccc12)NC(=O)[C@H](Cc1ccc(O)cc1)NC(=O)[C@H](CO)NC(=O)[C@@H](Cc1ccc(Cl)cc1)NC(=O)CCc1ccc(F)cc1`: the Kb was 0.0178 nM. As to `CCNC(=O)[C@@H]1CCCN1C(=O)[C@H](CCCN=C(N)N)NC(=O)[C@H](CC(C)C)NC(=O)[C@@H](Cc1c[nH]c2ccccc12)NC(=O)[C@H](Cc1ccc(O)cc1)NC(=O)[C@H](CO)NC(=O)[C@@H](Cc1c[nH]c2ccccc12)NC(=O)c1cc2cc(F)ccc2[nH]1`, the Kb was 41.7 nM. The same measure for `CCNC(=O)[C@@H]1CCCN1C(=O)[C@H](CCCN=C(N)N)NC(=O)[C@H](CC(C)C)NC(=O)[C@@H](Cc1c[nH]c2ccccc12)NC(=O)[C@H](Cc1ccc(O)cc1)N(C)C(=O)[C@H](CO)NC(=O)[C@@H](Cc1cccc2ccccc12)NC(=O)CCc1ccc(F)cc1`: 0.00562 nM.

As to `CCNC(=O)[C@@H]1CCCN1C(=O)[C@H](CCCN=C(N)N)NC(=O)[C@H](CC(C)C)NC(=O)[C@@H](Cc1c[nH]c2ccccc12)NC(=O)[C@H](Cc1ccc(O)cc1)NC(=O)[C@H](CO)NC(=O)[C@@H](Cc1c[nH]c2ccccc12)NC(=O)c1cc2ccccc2[nH]1`, the Kb was 0.851 nM.

Take `CCNC(=O)[C@@H]1CCCN1C(=O)[C@H](CCCN=C(N)N)NC(=O)[C@H](CC(C)C)NC(=O)[C@@H](Cc1ccc(Cl)cc1)NC(=O)[C@H](Cc1ccc(O)cc1)NC(=O)[C@H](CO)NC(=O)[C@H](Cc1c[nH]c2ccccc12)NC(=O)CCc1ccc(F)cc1`: the Kb was 0.00891 nM. The same measure for `CCNC(=O)[C@@H]1CCCN1C(=O)[C@H](CCCN=C(N)N)NC(=O)[C@H](CC(C)C)NC(=O)[C@@H](Cc1c[nH]c2ccccc12)NC(=O)[C@H](Cc1ccc(O)cc1)NC(=O)[C@H](CO)NC(=O)[C@@H](Cc1cccc2ccccc12)NC(=O)CCc1ccc(F)cc1`: 0.00708 nM. With `CCNC(=O)[C@@H]1CCCN1C(=O)[C@H](CCCN=C(N)N)NC(=O)[C@H](CC(C)C)NC(=O)[C@@H](Cc1c[nH]c2ccccc12)NC(=O)[C@H](Cc1ccc(O)cc1)NC(=O)[C@H](CO)NC(=O)[C@H](Cc1c[nH]c2ccccc12)NC(=O)Cc1ccccc1`, the Kb was 5.5 nM. With `CCNC(=O)[C@@H]1CCCN1C(=O)[C@H](CCCN=C(N)N)NC(=O)[C@H](CC(C)C)NC(=O)[C@@H](Cc1c[nH]c2ccccc12)NC(=O)[C@H](Cc1ccc(O)cc1)NC(=O)[C@H](CO)NC(=O)[C@H](Cc1c[nH]c2ccccc12)NC(=O)CCc1ccc(C(F)(F)F)cc1` the figure was 0.955 nM; with `CCNC(=O)[C@@H]1CCCN1C(=O)[C@H](CCCN=C(N)N)NC(=O)[C@H](CC(C)C)NC(=O)[C@@H](Cc1c[nH]c2ccccc12)NC(=O)[C@H](Cc1ccc(O)cc1)NC(=O)[C@H](CO)NC(=O)[C@H](Cc1c[nH]c2ccccc12)NC(=O)c1cc2ccccc2[nH]1`, 17.8 nM. The same measure for `CCNC(=O)[C@@H]1CCCN1C(=O)[C@H](CCCN=C(N)N)NC(=O)[C@H](CC(C)C)NC(=O)[C@@H](Cc1c[nH]c2ccccc12)NC(=O)[C@H](Cc1ccc(O)cc1)NC(=O)[C@H](CO)NC(=O)[C@H](Cc1c[nH]c2ccccc12)NC(=O)Cc1ccc(Cl)cc1`: 5.5 nM; for `CCNC(=O)[C@@H]1CCCN1C(=O)[C@H](CCCN=C(N)N)NC(=O)[C@H](CC(C)C)NC(=O)[C@@H](Cc1c[nH]c2ccccc12)NC(=O)[C@H](Cc1ccc(O)cc1)NC(=O)[C@H](CO)NC(=O)[C@H]1CCCN1C(=O)CCc1ccc(F)cc1`: 2.4 nM.

With `CCNC(=O)[C@@H]1CCCN1C(=O)[C@H](CCCN=C(N)N)NC(=O)[C@H](CC(C)C)NC(=O)[C@@H](Cc1c[nH]c2ccccc12)NC(=O)[C@H](Cc1ccc(O)cc1)N(C)C(=O)[C@H](CO)NC(=O)[C@@H](Cc1c[nH]c2ccccc12)NC(=O)CCc1ccc(F)cc1F`, the Kb is 0.01 nM. The same measure for `CCNC(=O)[C@@H]1CCCN1C(=O)[C@H](CCCN=C(N)N)NC(=O)[C@H](CC(C)C)NC(=O)[C@@H](Cc1c[nH]c2ccccc12)NC(=O)[C@H](Cc1ccc(O)cc1)NC(=O)[C@H](CO)NC(=O)[C@H](Cc1c[nH]c2ccccc12)NC(=O)[C@H](Cc1ccccc1)NC(C)=O`: 9.55 nM; for `CCNC(=O)[C@@H]1CCCN1C(=O)[C@H](CCCN=C(N)N)NC(=O)[C@H](CC(C)C)NC(=O)[C@@H](CCCCNC(=O)c1cccnc1)NC(=O)[C@H](Cc1ccc(O)cc1)N(C)C(=O)[C@H](CO)NC(=O)[C@@H](Cc1c[nH]c2ccccc12)NC(=O)CCc1ccc(F)cc1`: 0.0347 nM; for `CCNC(=O)[C@@H]1CCCN1C(=O)[C@H](CCCN=C(N)N)NC(=O)[C@H](CC(C)C)NC(=O)[C@@H](CCCCNC(=O)c1cccnc1)NC(=O)[C@H](Cc1ccc(O)cc1)N(C)C(=O)[C@H](CO)NC(=O)[C@@H](Cc1c[nH]c2ccccc12)NC(=O)CCc1ccc(F)cc1F`: 0.00891 nM. The same measure for `CCNC(=O)[C@@H]1CCCN1C(=O)[C@H](CCCN=C(N)N)NC(=O)[C@H](CC(C)C)NC(=O)[C@@H](Cc1c[nH]c2ccccc12)NC(=O)[C@H](Cc1ccc(O)cc1)N(C)C(=O)[C@H](CO)NC(=O)[C@@H](Cc1cccc2ccccc12)NC(=O)CCc1ccc(Br)cc1`: 0.00631 nM. With `CCNC(=O)[C@@H]1CCCN1C(=O)[C@H](CCCN=C(N)N)NC(=O)[C@H](CC(C)C)NC(=O)[C@@H](Cc1c[nH]c2ccccc12)NC(=O)[C@H](Cc1ccc(O)cc1)NC(=O)[C@H](CO)NC(=O)[C@H](Cc1c[nH]c2ccccc12)NC(=O)CCc1ccc(OC)cc1` the figure was 2.4 nM; with `CCNC(=O)[C@@H]1CCCN1C(=O)[C@H](CCCN=C(N)N)NC(=O)[C@H](CC(C)C)NC(=O)[C@@H](Cc1c[nH]c2ccccc12)NC(=O)[C@H](Cc1ccc(O)cc1)N(C)C(=O)[C@H](CO)NC(=O)[C@@H](Cc1c[nH]c2ccccc12)NC(=O)CCc1ccc(Cl)cc1`, 0.00398 nM; with `CCNC(=O)[C@@H]1CCCN1C(=O)[C@H](CCCN=C(N)N)NC(=O)[C@H](CC(C)C)NC(=O)[C@@H](Cc1c[nH]c2ccccc12)NC(=O)[C@H](Cc1ccc(O)cc1)NC(=O)[C@H](CO)NC(=O)[C@H](Cc1c[nH]c2ccccc12)NC(=O)CCc1cccc(F)c1`, 0.891 nM. Regarding `CCNC(=O)[C@@H]1CCCN1C(=O)[C@H](CCCN=C(N)N)NC(=O)[C@H](CC(C)C)NC(=O)[C@@H](CCCCNC(=O)c1cccnc1)NC(=O)[C@H](Cc1ccc(O)cc1)NC(=O)[C@H](CO)NC(=O)[C@@H](Cc1c[nH]c2ccccc12)NC(=O)CCc1ccc(F)cc1`, the Kb is 0.0955 nM. With `CCNC(=O)[C@@H]1CCCN1C(=O)[C@H](CCCN=C(N)N)NC(=O)[C@H](CC(C)C)NC(=O)[C@@H](Cc1c[nH]c2ccccc12)NC(=O)[C@H](Cc1ccc(O)cc1)NC(=O)[C@H](CO)NC(=O)[C@H](Cc1c[nH]c2ccccc12)NC(=O)CCc1ccccc1F` the figure was 0.447 nM. The same measure for `CCNC(=O)[C@@H]1CCCN1C(=O)[C@H](CCCN=C(N)N)NC(=O)[C@H](CC(C)C)NC(=O)[C@@H](CCCCNC(=O)c1cccnc1)NC(=O)[C@H](Cc1ccc(O)cc1)N(C)C(=O)[C@H](CO)NC(=O)[C@@H](Cc1c[nH]c2ccccc12)NC(=O)CCc1cccc(F)c1`: 0.0871 nM; for `CCNC(=O)[C@@H]1CCCN1C(=O)[C@H](CCCN=C(N)N)NC(=O)[C@H](CC(C)C)NC(=O)[C@@H](Cc1c[nH]c2ccccc12)NC(=O)[C@H](Cc1ccc(O)cc1)NC(=O)[C@@H]1CC(O)CN1C(=O)[C@@H](Cc1c[nH]c2ccccc12)NC(=O)CCc1ccc(F)cc1` (some centres not stated): 20.9 nM; for `CC(C)C[C@H](NC(=O)[C@@H](CCCCNC(=O)c1cccnc1)NC(=O)[C@H](Cc1ccc(O)cc1)N(C)C(=O)[C@H](CO)NC(=O)[C@@H](Cc1cccc2ccccc12)NC(=O)CCc1ccc(F)cc1)C(=O)N[C@@H](CCCCNC(C)C)C(=O)N1CCC[C@H]1C(=O)O`: 7.76 nM.

For the molecule `CCNC(=O)[C@@H]1CCCN1C(=O)[C@H](CCCN=C(N)N)NC(=O)[C@H](CC(C)C)NC(=O)[C@@H](Cc1c[nH]c2ccccc12)NC(=O)[C@H](Cc1ccc(O)cc1)NC(=O)[C@H](CO)NC(=O)[C@H](Cc1cccc2ccccc12)NC(=O)CCc1ccc(F)cc1`, the Kb was 0.00501 nM.

Turning to `CC(C)C[C@H](NC(=O)[C@@H](CCCCNC(=O)c1cccnc1)NC(=O)[C@H](Cc1ccc(O)cc1)N(C)C(=O)[C@H](CO)NC(=O)[C@@H](Cc1cccc2ccccc12)NC(=O)CCc1ccc(F)cc1)C(=O)N[C@@H](CCCCNC(C)C)C(=O)N1CCC[C@H]1C(N)=O`, the Kb is 0.00692 nM. With `CCNC(=O)[C@@H]1CCCN1C(=O)[C@H](CCCN=C(N)N)NC(=O)[C@H](CC(C)C)NC(=O)[C@@H](Cc1c[nH]c2ccccc12)NC(=O)[C@H](Cc1ccc(O)cc1)NC(=O)[C@H](CO)N(C)C(=O)[C@@H](Cc1c[nH]c2ccccc12)NC(=O)CCc1ccc(F)cc1` the figure was 0.115 nM; with `CCNC(=O)[C@@H]1CCCN1C(=O)[C@H](CCCN=C(N)N)NC(=O)[C@H](CC(C)C)NC(=O)[C@@H](CCCCNC(=O)c1cccnc1)NC(=O)[C@H](Cc1ccc(O)cc1)NC(=O)[C@H](CO)NC(=O)[C@H](Cc1c[nH]c2ccccc12)NC(=O)CCc1ccc(F)cc1`, 20.9 nM.

In the case of `CCNC(=O)[C@@H]1CCCN1C(=O)[C@H](CCCN=C(N)N)NC(=O)[C@H](CC(C)C)NC(=O)[C@@H](Cc1c[nH]c2ccccc12)NC(=O)[C@H](Cc1ccc(O)cc1)NC(=O)[C@H](CO)NC(=O)[C@@H](Cc1c[nH]c2ccccc12)NC(=O)CCc1ccc(Cl)cc1`, the Kb is 0.166 nM. The same measure for `CCNC(=O)[C@@H]1CCCN1C(=O)[C@H](CCCN=C(N)N)NC(=O)[C@H](CC(C)C)NC(=O)[C@@H](Cc1c[nH]c2ccccc12)NC(=O)[C@H](Cc1ccc(O)cc1)NC(=O)[C@H](CO)NC(=O)[C@H](Cc1c[nH]c2ccccc12)NC(=O)CCc1ccc(Cl)cc1`: 0.126 nM; for `CCNC(=O)[C@@H]1CCCN1C(=O)[C@H](CCCN=C(N)N)NC(=O)[C@H](CC(C)C)NC(=O)[C@@H](CCCCNC(=O)c1cccnc1)NC(=O)[C@H](Cc1ccc(O)cc1)N(C)C(=O)[C@H](CO)NC(=O)[C@@H](Cc1c[nH]c2ccccc12)NC(=O)CCc1ccc(Cl)cc1`: 0.0158 nM. The same measure for `CCNC(=O)[C@@H]1CCCN1C(=O)[C@H](CCCN=C(N)N)NC(=O)[C@H](CC(C)C)NC(=O)[C@@H](Cc1c[nH]c2ccccc12)NC(=O)[C@H](Cc1ccc(O)cc1)NC(=O)[C@H](CO)NC(=O)[C@@H](Cc1c[nH]c2ccccc12)NC(=O)CCc1ccc(F)c(F)c1`: 0.0355 nM.
